In ChEMBL document CHEMBL3994579, “Synthesis and antibacterial activity of novel 3-O-descladinosylazithromycin derivatives” (2017):
≈ marks a conversion by molar mass, not a printed value.

Assays:
Format in all cases: functional
Streptococcus pneumoniae [1] = assay: Antibacterial activity against erythromycin-resistant Streptococcus pneumoniae A22072 expressing mefA gene by broth microdilution method
Procedure, shortened: (§1)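 Broth microdilution per NCCL recommendation, read as minimal inhibitory concentration, run alongside azithromycin and clarithromycin references. Strains: S. pneumoniae B1 (erythromycin-resistant, ermB), A22072 (erythromycin-resistant, mefA), AB11 (erythromycin-resistant, erm and mef); S. aureus ATCC29213 ([…]); S. epidermidis clinical isolate (penicillin-resistant, not characterized).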

Bacillus subtilis = assay: Antibacterial activity against erythromycin/penicillin-susceptible Bacillus subtilis ATCC 9372 by broth microdilution method
Procedure, shortened: (§2)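 MICs were determined in vitro by broth microdilution following the NCCL-recommended method. Azithromycin and clarithromycin were run alongside as reference antibiotics on the same strain panel.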

Streptococcus pneumoniae [2] = assay: Antibacterial activity against erythromycin-resistant Streptococcus pneumoniae AB11 expressing ermB/mefA genes by broth microdilution method; procedure, shortened: as §1
Staphylococcus aureus [3] = assay: Antibacterial activity against […] Staphylococcus aureus ATCC 29213 by broth microdilution method; procedure, shortened: as §1
Streptococcus pneumoniae [4] = assay: Antibacterial activity against erythromycin-resistant Streptococcus pneumoniae B1 expressing ermB gene by broth microdilution method; procedure, shortened: as §1
Streptococcus pyogenes [5] = assay: Antibacterial activity against erythromycin-susceptible Streptococcus pyogenes clinical isolate by broth microdilution method; procedure, shortened: as §2
[6] = tested on: Staphylococcus epidermidis; assay: Antibacterial activity against penicillin-resistant Staphylococcus epidermidis clinical isolate by broth microdilution method; procedure, shortened: as §1
Escherichia coli = assay: Antibacterial activity against penicillin-susceptible Escherichia coli ATCC 25922 by broth microdilution method; procedure, shortened: as §2
Staphylococcus aureus [7] = assay: Antibacterial activity against erythromycin-susceptible Staphylococcus aureus ATCC 25923 by broth microdilution method; procedure, shortened: as §2
Pseudomonas aeruginosa = assay: Antibacterial activity against penicillin-susceptible Pseudomonas aeruginosa ATCC 27853 by broth microdilution method; procedure, shortened: as §2
Streptococcus pyogenes [8] = assay: Antibacterial activity against erythromycin-resistant Streptococcus pyogenes R1 clinical isolate by broth microdilution method
Streptococcus pneumoniae [9] = assay: Potency index, ratio of clarithromycin MIC to test compound MIC for erythromycin-resistant Streptococcus pneumoniae AB11 expressing ermB/mefA genes
Streptococcus pneumoniae [10] = assay: Potency index, ratio of azithromycin MIC to test compound MIC for erythromycin-resistant Streptococcus pneumoniae AB11 expressing ermB/mefA genes

With `CC[C@H]1OC(=O)[C@H](C)[C@@H](OC(=O)Nc2ccccc2C)[C@H](C)[C@@H](O[C@@H]2O[C@H](C)C[C@H](N(C)C)[C@H]2OC(C)=O)[C@](C)(O)C[C@@H](C)CN(C)[C@H](C)[C@H]2OC(=O)O[C@@]21C` the MIC (Streptococcus pneumoniae [1]) was 8 µg/mL (≈ 10.1 µM), the MIC (Bacillus subtilis) was 8 µg/mL (≈ 10.1 µM) and the MIC (Streptococcus pneumoniae [2]) was 16 µg/mL (≈ 20.2 µM). The MIC (Staphylococcus aureus [3]) was 64 µg/mL (≈ 80.8 µM), the MIC (Streptococcus pneumoniae [4]) was 256 µg/mL (≈ 323 µM) and the MIC (Streptococcus pyogenes [5]) was 1 µg/mL (≈ 1.26 µM). The MIC [6] was 128 µg/mL (≈ 162 µM), the MIC (Escherichia coli) was 64 µg/mL (≈ 80.8 µM) and the MIC (Staphylococcus aureus [7]) was 16 µg/mL (≈ 20.2 µM). It also gave an MIC (Pseudomonas aeruginosa) of 64 µg/mL (≈ 80.8 µM) and an MIC (Streptococcus pyogenes [8]) of 256 µg/mL (≈ 323 µM).

Work on `CC[C@H]1OC(=O)[C@H](C)[C@@H](OC(=O)Nc2ccccc2)[C@H](C)[C@@H](O[C@@H]2O[C@H](C)C[C@H](N(C)C)[C@H]2O)[C@](C)(O)C[C@@H](C)CN(C)[C@H](C)[C@@H](OC(=O)NCc2ccc(C)cc2)[C@]1(C)O` yielded an MIC (Streptococcus pneumoniae [1]) of 16 µg/mL (≈ 18.7 µM), an MIC (Bacillus subtilis) of 32 µg/mL (≈ 37.3 µM) and an MIC (Streptococcus pneumoniae [2]) of 64 µg/mL (≈ 74.7 µM). The MIC (Staphylococcus aureus [3]) was 128 µg/mL (≈ 149 µM), the MIC (Streptococcus pneumoniae [4]) was 64 µg/mL (≈ 74.7 µM) and the MIC (Streptococcus pyogenes [5]) was 4 µg/mL (≈ 4.67 µM). For the same compound, the MIC [6] was 16 µg/mL (≈ 18.7 µM), the MIC (Escherichia coli) was 128 µg/mL (≈ 149 µM) and the MIC (Staphylococcus aureus [7]) was 32 µg/mL (≈ 37.3 µM). It also gave an MIC (Pseudomonas aeruginosa) of 128 µg/mL (≈ 149 µM) and an MIC (Streptococcus pyogenes [8]) of 64 µg/mL (≈ 74.7 µM).

Work on `CC[C@H]1OC(=O)[C@H](C)[C@@H](OC(=O)Nc2cccc(Cl)c2)[C@H](C)[C@@H](O[C@@H]2O[C@H](C)C[C@H](N(C)C)[C@H]2O)[C@](C)(O)C[C@@H](C)CN(C)[C@H](C)[C@H]2OC(=O)O[C@@]21C` yielded an MIC (Streptococcus pneumoniae [1]) of 1 µg/mL (≈ 1.3 µM), an MIC (Bacillus subtilis) of 16 µg/mL (≈ 20.8 µM) and an MIC (Streptococcus pneumoniae [2]) of 4 µg/mL (≈ 5.19 µM). It also gave an MIC (Staphylococcus aureus [3]) of 64 µg/mL (≈ 83.1 µM), an MIC (Streptococcus pneumoniae [4]) of 32 µg/mL (≈ 41.5 µM) and an MIC (Streptococcus pyogenes [5]) of 0.25 µg/mL (≈ 0.325 µM). The MIC [6] was 0.5 µg/mL (≈ 0.649 µM), the MIC (Escherichia coli) was 128 µg/mL (≈ 166 µM) and the MIC (Staphylococcus aureus [7]) was 8 µg/mL (≈ 10.4 µM). For the same compound, the MIC (Pseudomonas aeruginosa) was 128 µg/mL (≈ 166 µM) and the MIC (Streptococcus pyogenes [8]) was 32 µg/mL (≈ 41.5 µM).

In the case of `CC[C@H]1OC(=O)[C@H](C)[C@@H](O[C@H]2C[C@@](C)(OC)[C@@H](O)[C@H](C)O2)[C@H](C)[C@@H](O[C@@H]2O[C@H](C)C[C@H](N(C)C)[C@H]2O)[C@](C)(OC)C[C@@H](C)C(=O)[C@H](C)[C@@H](O)[C@]1(C)O` [CLARITHROMYCIN], the MIC (Streptococcus pneumoniae [1]) is reported as 2 µg/mL (≈ 2.67 µM), the MIC (Bacillus subtilis) is reported as 0.25 µg/mL (≈ 0.334 µM) and the MIC (Streptococcus pneumoniae [2]) is reported as 128 µg/mL (≈ 171 µM). It also gave an MIC (Staphylococcus aureus [3]) of 32 µg/mL (≈ 42.8 µM), an MIC (Streptococcus pneumoniae [4]) of 256 µg/mL (≈ 342 µM) and an MIC (Streptococcus pyogenes [5]) of 0.03 µg/mL (≈ 0.0401 µM). The MIC [6] was 0.25 µg/mL (≈ 0.334 µM), the MIC (Escherichia coli) was 32 µg/mL (≈ 42.8 µM) and the MIC (Staphylococcus aureus [7]) was 0.25 µg/mL (≈ 0.334 µM). For the same compound, the MIC (Pseudomonas aeruginosa) was 64 µg/mL (≈ 85.6 µM) and the MIC (Streptococcus pyogenes [8]) was 256 µg/mL (≈ 342 µM).

`CC[C@H]1OC(=O)[C@H](C)[C@@H](OC(=O)Nc2ccccc2C)[C@H](C)[C@@H](O[C@@H]2O[C@H](C)C[C@H](N(C)C)[C@H]2O)[C@](C)(O)C[C@@H](C)CN(C)[C@H](C)[C@H]2OC(=O)O[C@@]21C` was tested, and the MIC (Streptococcus pneumoniae [1]) was 4 µg/mL (≈ 5.33 µM), the MIC (Bacillus subtilis) was 2 µg/mL (≈ 2.67 µM) and the MIC (Streptococcus pneumoniae [2]) was 1 µg/mL (≈ 1.33 µM). The MIC (Staphylococcus aureus [3]) was 32 µg/mL (≈ 42.7 µM), the MIC (Streptococcus pneumoniae [4]) was 32 µg/mL (≈ 42.7 µM) and the MIC (Streptococcus pyogenes [5]) was 0.5 µg/mL (≈ 0.667 µM). For the same compound, the MIC [6] was 4 µg/mL (≈ 5.33 µM), the MIC (Escherichia coli) was 64 µg/mL (≈ 85.3 µM) and the Ratio (Streptococcus pneumoniae [9]) was 128. For the same compound, the MIC (Staphylococcus aureus [7]) was 4 µg/mL (≈ 5.33 µM), the Ratio (Streptococcus pneumoniae [10]) was 256 and the MIC (Pseudomonas aeruginosa) was 64 µg/mL (≈ 85.3 µM). It also gave an MIC (Streptococcus pyogenes [8]) of 32 µg/mL (≈ 42.7 µM).

`CC[C@H]1OC(=O)[C@H](C)[C@@H](OC(=O)Nc2ccccc2F)[C@H](C)[C@@H](O[C@@H]2O[C@H](C)C[C@H](N(C)C)[C@H]2OC(C)=O)[C@](C)(O)C[C@@H](C)CN(C)[C@H](C)[C@H]2OC(=O)O[C@@]21C` was tested, and the MIC (Streptococcus pneumoniae [1]) was 8 µg/mL (≈ 10.1 µM), the MIC (Bacillus subtilis) was 32 µg/mL (≈ 40.2 µM) and the MIC (Streptococcus pneumoniae [2]) was 32 µg/mL (≈ 40.2 µM). It also gave an MIC (Staphylococcus aureus [3]) of 64 µg/mL (≈ 80.4 µM), an MIC (Streptococcus pneumoniae [4]) of 128 µg/mL (≈ 161 µM) and an MIC (Streptococcus pyogenes [5]) of 4 µg/mL (≈ 5.03 µM). For the same compound, the MIC [6] was 64 µg/mL (≈ 80.4 µM), the MIC (Escherichia coli) was 64 µg/mL (≈ 80.4 µM) and the MIC (Staphylococcus aureus [7]) was 32 µg/mL (≈ 40.2 µM). It also gave an MIC (Pseudomonas aeruginosa) of 128 µg/mL (≈ 161 µM) and an MIC (Streptococcus pyogenes [8]) of 128 µg/mL (≈ 161 µM).

In the case of `CC[C@H]1OC(=O)[C@H](C)[C@@H](OC(=O)Nc2cccc(C)c2)[C@H](C)[C@@H](O[C@@H]2O[C@H](C)C[C@H](N(C)C)[C@H]2O)[C@](C)(O)C[C@@H](C)CN(C)[C@H](C)[C@@H](OC(=O)NCc2ccc(C)cc2)[C@]1(C)O`, the MIC (Streptococcus pneumoniae [1]) is reported as 32 µg/mL (≈ 36.7 µM), the MIC (Bacillus subtilis) is reported as 8 µg/mL (≈ 9.18 µM) and the MIC (Streptococcus pneumoniae [2]) is reported as 16 µg/mL (≈ 18.4 µM). For the same compound, the MIC (Staphylococcus aureus [3]) was 128 µg/mL (≈ 147 µM), the MIC (Streptococcus pneumoniae [4]) was 64 µg/mL (≈ 73.5 µM) and the MIC (Streptococcus pyogenes [5]) was 4 µg/mL (≈ 4.59 µM). The MIC [6] was 4 µg/mL (≈ 4.59 µM), the MIC (Escherichia coli) was 64 µg/mL (≈ 73.5 µM) and the MIC (Staphylococcus aureus [7]) was 8 µg/mL (≈ 9.18 µM). For the same compound, the MIC (Pseudomonas aeruginosa) was 64 µg/mL (≈ 73.5 µM) and the MIC (Streptococcus pyogenes [8]) was 32 µg/mL (≈ 36.7 µM).

In the case of `CC[C@H]1OC(=O)[C@H](C)[C@@H](OC(=O)Nc2ccccc2)[C@H](C)[C@@H](O[C@@H]2O[C@H](C)C[C@H](N(C)C)[C@H]2O)[C@](C)(O)C[C@@H](C)CN(C)[C@H](C)[C@@H](OC(=O)NCc2ccccc2)[C@]1(C)O`, the MIC (Streptococcus pneumoniae [1]) is reported as 16 µg/mL (≈ 19 µM), the MIC (Bacillus subtilis) is reported as 8 µg/mL (≈ 9.49 µM) and the MIC (Streptococcus pneumoniae [2]) is reported as 2 µg/mL (≈ 2.37 µM). For the same compound, the MIC (Staphylococcus aureus [3]) was 128 µg/mL (≈ 152 µM), the MIC (Streptococcus pneumoniae [4]) was 128 µg/mL (≈ 152 µM) and the MIC (Streptococcus pyogenes [5]) was 2 µg/mL (≈ 2.37 µM). The MIC [6] was 32 µg/mL (≈ 38 µM), the MIC (Escherichia coli) was 64 µg/mL (≈ 75.9 µM) and the MIC (Staphylococcus aureus [7]) was 32 µg/mL (≈ 38 µM). For the same compound, the MIC (Pseudomonas aeruginosa) was 64 µg/mL (≈ 75.9 µM) and the MIC (Streptococcus pyogenes [8]) was 64 µg/mL (≈ 75.9 µM).
